Assay results as given in paper PMC9298613 (Journal of Food and Drug Analysis, 2018).

Experiments:
[1] = tested on: CYP3A2; assay: Western blot of hepatic CYP3A2 protein expression; type: in vivo, Wistar rats; conditions: for Reduction of CYP3A2 protein: rat received SA, compared with rats received APZ alone
Procedure, shortened: (§1)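 Wistar rats (190–210 g, n = 6/group), food withheld 12 h beforehand. Antipsychotic test compound 3 mg/kg p.o. once on day 15 or daily for 15 days; controls given oral saline for 15 days. After ether euthanasia, liver excised. 25 μg hepatic protein run on 10% SDS gel, transferred to PVDF, primary antibody overnight at 4 °C, HRP secondary 60 min. Chemiluminescence, densitometry, β-actin also probed. Mean ± SD, ANOVA/Dunnett.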

[2] = tested on: CYP2D6; assay: Western blot of hepatic CYP2D6 protein expression; type: in vivo, Wistar rats; conditions: for Reduction of CYP2D6 protein: rat received SA, compared with rats received APZ alone
Procedure, shortened: as §1

[3] = Pharmacokinetics of APZ in rat plasma; type: in vivo, Wistar rats
[4] = tested on: CYP3A2 and CYP2D6; assay: Hepatic CYP3A2 and CYP2D6 protein expression, summary statements; type: in vivo, Wistar rats; conditions: APZ after single or multiple dosing
Procedure, shortened: as §1

[5] = at steady state; cited from earlier work
[6] = administration of SA, in contrast to rats treated with multiple doses of APZ, p <0.05
[7] = animals treated with SA for 15 days, compared to rats treated with a single dose of APZ
[8] = multiple dose of APZ 3 mg/kg p.o. 15 days, compared to normal controls, p < 0.05
[9] = single dose of APZ 3 mg/kg p.o., liver, compared with normal controls, p <0.05
[10] = APZ 3 mg/kg p.o. daily for 15 days (multiple doses), with or without SA 20 mg/kg p.o. for 15 days, mean ± SD, n = 6
[11] = Wistar, rat, plasma, po, 3 mg/kg

COc1cc(C=CC(=O)O)cc(OC)c1O [SA, 3,5-dimethoxy-4-hydroxycinnamic acid]
Reduction in hepatic expression of CYP3A2 [1, 6]: 54.68%
Reduction of CYP3A2 hepatic protein [1, 7]: 31.57%
Reduction of CYP3A2 protein ([1]; multiple dose study, p <0.05): 73.75%
Reduction of CYP3A2 protein ([1]; single dose study, p <0.05): 50.52%
Reduction in hepatic expression of CYP2D6 [2, 6]: 65.76%
Reduction of CYP2D6 hepatic protein [2, 7]: 34.06%
Reduction of CYP2D6 protein ([2]; multiple dose study, p <0.05): 71.15%
Reduction of CYP2D6 protein ([2]; single dose study, p <0.05): 53.84%
Change in T1/2 of APZ on co-administration of SA (in words) ([3]; APZ single dose, SA 20 mg/kg p.o. for 15 days, compared with APZ alone): without a significant change

O=C1CCc2ccc(OCCCCN3CCN(c4cccc(Cl)c4Cl)CC3)cc2N1 [APZ, 7-[4-[4-(2,3-dichlorophenyl)-1-piperazinyl]butoxy]-3,4-dihydrocarbostyril]
Enhancement in liver expression of CYP3A2 [1, 8]: 135.29%
Enhancement in CYP3A2 protein expression [1, 9]: 90%
Increases in CYP3A2 and CYP2D6 expressions in hepatic tissues [4]: 2–3 folds
Enhancement in liver expression of CYP2D6 [2, 8]: 91.17%
Increase in CYP2D6 expression [2, 9]: 82%
AUMC 0-∞ [3, 10]: 3443.83 ± 234.17 ng/ml × h^^2
CL [3, 10]: 2.28 ± 0.09 mL/h/kg
Ke [3, 10]: 0.04 ± 0.005 h⁻¹
Vd [3, 10]: 0.06501 ± 0.00653 L/kg
Tmax [3, 11]: 8 h
k el [3, 11]: 1.11e-05 s⁻¹
AUC(0-t) ([3]; Wistar, rat, plasma, po, 3 mg/kg, AUC 0-t, APZ 3 mg/kg p.o. daily for 15 days (multiple doses), with or without SA 20 mg/kg p.o. for 15 days, mean ± SD, n = 6): 122 ± 3.45 ng·h/mL
AUC(0-inf) ([3]; Wistar, rat, plasma, po, 3 mg/kg, AUC 0-∞, APZ 3 mg/kg p.o. daily for 15 days (multiple doses), with or without SA 20 mg/kg p.o. for 15 days, mean ± SD, n = 6): 132 ± 4.85 ng·h/mL
Cmax ([3]; Wistar, rat, plasma, po, 3 mg/kg, Cmax, APZ 3 mg/kg p.o. daily for 15 days (multiple doses), with or without SA 20 mg/kg p.o. for 15 days, mean ± SD, n = 6): 7.08 ± 0.89 ng/mL
MRT inf ([3]; Wistar, rat, plasma, po, 3 mg/kg, MRT 0-∞, APZ 3 mg/kg p.o. daily for 15 days (multiple doses), with or without SA 20 mg/kg p.o. for 15 days, mean ± SD, n = 6): 26.1 ± 1.01 h
half-life ([3]; Wistar, rat, plasma, po, 3 mg/kg, T1/2, APZ 3 mg/kg p.o. daily for 15 days (multiple doses), with or without SA 20 mg/kg p.o. for 15 days, mean ± SD, n = 6): 19.8 ± 2.52 h
APZ converted to the major metabolite DAPZ [5]: about 40%
